# Measurements of several laboratories.
# Each line is one published result; the experiments were not run side by side.
# Target: Ephrin type-B receptor 4 (EPHB4, Homo sapiens, UniProt P54760)
SMILES,test,conditions,quantity,result
CCOc1cc(-c2nncn2C)ccc1Nc1ncc2cc(C)nc(NCC(C)(C)C)c2n1,"enzyme activity, inhibitor, FRET",1 µM,inhibition,< 15%
CCN(CC)c1ccc(C2=NNC(=O)CC2C)cc1[N+](=O)[O-] (centres unmarked),"enzyme activity, inhibitor",10 µM,remaining activity,100%
CN(C)CC#Cc1ccc(OCCCc2sc(N3CCc4cccc(C(=O)Nc5nc6ccccc6s5)c4C3)nc2C(=O)O)c(F)c1,"cell-free assay, competition with immobilised ligand",1 µM,remaining binding,100%
C[S+]([O-])c1ccc(-c2nc(-c3ccncc3)c(-c3ccc(F)cc3)[nH]2)cc1 (centres unmarked),cell-free assay,0.5 µM,remaining signal,91.1%
CSc1nc(C)c(-c2ccnc(Nc3ccc(N4CCOCC4)cc3)c2)[nH]1,"cell-free assay, inhibitor",10 µM,inhibition,18.2%
Nc1cnc(N2CCc3cc(S(=O)(=O)Nc4c(F)cc(Cl)cc4F)cc(N4CCCC4=O)c32)nc1,"cell-free assay, competition with immobilised ligand",1 µM,remaining binding,100%
CC(C)(C)c1nc2c(s1)c1nc(N)ncc1c1ccc(NS(=O)(=O)c3c(F)cccc3F)c(F)c12,"enzyme activity, inhibitor, radiometric",1 µM,remaining activity,93%
CC(C)(O)[C@H]1CC[C@H](Nc2ccc3ncc(-c4cccc(C(F)(F)F)c4)n3n2)CC1,"enzyme activity, inhibitor",1 µM,remaining activity,78.2%
O=C(Nc1cnn(-c2csc(C(=O)NC3COC3)c2)c1)Nc1ccccc1Cl,"enzyme activity, inhibitor",5 µM,remaining activity,97.8%
COc1cc2ncnc(Nc3ccc(Oc4ccccc4)cc3C)c2cc1OC,"enzyme activity, inhibitor",1 µM,inhibition,21%
CO[C@H]1CC[C@H](CNc2ccc(S(=O)(=O)NC(=O)c3ccc(N4CCN(CC5=C(c6ccc(Cl)cc6)CC(C)(C)CC5)CC4)cc3Oc3cnc4[nH]ccc4c3)cc2[N+](=O)[O-])CC1,"cell-free assay, competition with immobilised ligand",1 µM,remaining binding,100%
Oc1cccc(-c2nc(N3CCOCC3)c3oc4ncccc4c3n2)c1,"enzyme activity, inhibitor",10 µM,remaining activity,86%
COc1cccc2c(NCc3ccccc3)nc(-n3c(N)nc4ccccc43)nc12,"target engagement in cells, inhibitor, chemoproteomics",20 mM,inhibition,-8.8%
COc1cc(Cl)c(C(=O)N[C@@H](CN[C@H]2CC[C@@H](N)CC2)Cc2ccc(C#N)cc2)cc1-c1ccc(CN[C@H](C)c2ccc(C)cc2)o1,"enzyme activity, inhibitor",1 µM,remaining activity,91%
CS(=O)(=O)N1CCCC(NC(=O)[C@H](CCC2CCCCC2)NC(=O)c2ccc(CNc3ncnc4c3nnn4-c3ccccc3)cc2)C1 (some centres unmarked),"cell-free assay, competition with immobilised ligand",0.1 µM,remaining binding,96%
Cc1[nH]c(/C=C2\C(=O)Nc3ccc(F)cc32)c(C)c1C(=O)N[C@H]1CCN(C(=O)N(C)C)C1,"enzyme activity, inhibitor",0.1 µM,remaining activity,111%
COc1cc(Nc2cnc(C#N)c(O[C@H](C)CN(C)C)n2)ncc1-c1cnn(C)c1,"enzyme activity, inhibitor, radiometric",10 µM,remaining activity,88%
COc1ccc(COc2ccc(Cc3cnc(N)nc3N)cc2OC)cc1,cell-free assay,0.5 µM,remaining signal,90.5%
O=C(Nc1cnn(-c2csc(C(=O)NC3COC3)c2)c1)Nc1c(F)cccc1Cl,"enzyme activity, inhibitor",5 µM,remaining activity,98.1%
Cc1c[nH]c2nccc(Oc3c(F)cc(Nc4cc(Cl)nc(N)n4)cc3F)c12,"cell-free assay, competition with immobilised ligand",0.1 µM,remaining binding,100%
O=C1Nc2ccc(Cl)cc2C1=Cc1cc(Cl)c(O)c(Cl)c1,cell-free assay,0.5 µM,remaining signal,100%
CNCc1ccc(-c2cc(-c3nc(-c4ccc(S(=O)(=O)C(C)C)cc4)cnc3N)on2)cc1,"enzyme activity, inhibitor",0.4 µM,inhibition,0%
Cc1ccc(C(=O)NCc2ccsc2)cc1C#Cc1cn(C(C)C)c2ncnc(N)c12,"enzyme activity, inhibitor",1 µM,activity vs control,28%
Cc1cc(NC(=O)c2cccc(S(F)(F)(F)(F)F)c2)cc(-n2ccn3nc(-c4cccnc4)cc23)c1,"cell-free assay, competition with immobilised ligand",1 µM,remaining binding,100%
C=CC(=O)Nc1cc(Nc2nccc(Nc3cc(Cl)c(F)cc3C(C)(C)O)n2)c(OC)cc1N1CC[C@@H](N(C)C)C1,"enzyme activity, inhibitor",1 µM,inhibition,7%
c1ccc(N2CCN(Cc3nc4ccccc4[nH]3)CC2)nc1,"cell-free assay, competition with immobilised ligand",1 µM,remaining binding,100%
CCCS(=O)(=O)Nc1ccc(F)c(C(=O)c2c[nH]c3ncc(-c4ccc(Cl)cc4)cc23)c1F,"enzyme activity, inhibitor",1 µM,inhibition,< 20%
O=C1NC(=O)c2cc(Nc3ccc(F)cc3)c(Nc3ccc(F)cc3)cc21,cell-free assay,0.5 µM,remaining signal,108%
Cc1nc(Cc2cccc(C(F)(F)F)c2)sc1-c1ccc(C(N)=O)nc1,"cell-free assay, competition with immobilised ligand",1 µM,remaining binding,100%
